This is a sample that favours compounds with a hit; in the whole collection about 1.8% have one here.
CHRM5 agonist: human M5 muscarinic receptor agonists, primary screen, CHO-K1 cells, Fluo-8 calcium fluorescence; activation, % at 3 µM; Muscarinic acetylcholine receptor M5 (Homo sapiens), P08912; actives 0.19% (n = 360,000); CHO-K1 hM5 cells; 0% DMSO wells, 100% maximal acetylcholine response; AID 624037, 2012;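 active = activation above the run's mean over test compounds plus 3 SD, cut at about 23% in these data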;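 note: signal is peak over basal fluorescence ratio across the kinetic read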
Target sequence (P08912 whole entry, looked up): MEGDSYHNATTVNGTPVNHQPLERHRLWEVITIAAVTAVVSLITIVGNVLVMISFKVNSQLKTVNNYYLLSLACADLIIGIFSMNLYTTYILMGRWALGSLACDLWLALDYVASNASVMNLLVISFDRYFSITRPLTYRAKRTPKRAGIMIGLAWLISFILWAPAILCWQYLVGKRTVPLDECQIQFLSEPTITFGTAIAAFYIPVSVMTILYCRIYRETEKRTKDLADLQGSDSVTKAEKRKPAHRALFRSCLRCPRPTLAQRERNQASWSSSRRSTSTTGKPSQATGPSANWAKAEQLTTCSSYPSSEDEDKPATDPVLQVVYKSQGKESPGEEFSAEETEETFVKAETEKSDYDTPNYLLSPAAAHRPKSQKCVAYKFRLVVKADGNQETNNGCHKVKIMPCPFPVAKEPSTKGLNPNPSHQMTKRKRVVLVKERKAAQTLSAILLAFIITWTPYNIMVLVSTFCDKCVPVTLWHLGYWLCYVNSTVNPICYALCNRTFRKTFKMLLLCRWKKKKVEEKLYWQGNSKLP
M4 PAM: human M4 muscarinic receptor positive allosteric modulators, primary screen, CHO-K1 cells, Fluo-8 calcium fluorescence; Muscarinic acetylcholine receptor M4 (Homo sapiens), P08173; CHO-K1 hM4/Gqi5, ACh EC20; 0% = ACh EC20, 100% = maximal ACh; activation, % at 3 µM; actives 0.4% (n = 360,000); AID 624126, 2012;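 active = activation above its plate's cutoff, the mean activation of sample wells plus 3 SD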
M4 ag: human M4 muscarinic receptor agonists, primary screen, CHO-K1 cells, Fluo-8 calcium fluorescence | Muscarinic acetylcholine receptor M4 (Homo sapiens), P08173 | CHO-K1 hM4/Gqi5; vehicle 0%, full acetylcholine response 100% | activation, % at 3 µM | actives 0.14% (n = 360,000);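 active = activation above the run mean over all test wells plus 3 SD, cut at about 32% in these data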;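 note: peak over basal fluorescence ratio per well then scaled between controls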
CHRM5 PAM: human M5 muscarinic receptor positive allosteric modulators, primary screen, CHO-K1 cells, Fluo-8 calcium fluorescence. CHO-K1 hM5, ACh EC20 PAM; 0% = ACh EC20, 100% = ACh EC100. activation, % at 3 µM. actives 0.3% (n = 360,000);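 active = activation above the run cutoff, the mean activation of all test compounds plus 3 SD, cut at about 18% in these data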
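Assay system: CHO-K1 hM5 cells. Also added: acetylcholine at EC20 concentration, added after compound. Dosing: 3 µM, single dose. Times: compound preincubation 140 s before EC20 acetylcholine addition. Signal: Fluo-8 calcium fluorescence. Measure: % activation relative to EC20 and EC100 ACh responses. Repeats: singlicate, one well per test compound.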
CHRM5 antagonist: human M5 muscarinic receptor antagonists, primary screen, CHO cells, Fluo-8 calcium fluorescence. inhibition, % at 3 µM. CHO-hM5 cells, ACh EC80. Muscarinic acetylcholine receptor M5 (Homo sapiens), P08912. actives 0.59% (n = 360,000). AID 624040, 2012;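 active = inhibition above a per-plate cutoff, the mean of that plate's test compounds plus 3 SD, cut at about 27% in these data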
CHRM4 antagonist: human M4 muscarinic receptor antagonists, primary screen, CHO cells, Fluo-8 calcium fluorescence; CHO-hM4 cells, ACh EC80; inhibition, % at 3 µM; actives 0.73% (n = 360,000); AID 624125, 2012;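 active = inhibition above its plate's cutoff, the mean inhibition of sample wells plus 3 SD, cut at about 27% in these data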
A number is an active result; . = inactive.

SMILES	CHRM5 agonist	M4 PAM	M4 ag	CHRM5 PAM	CHRM5 antagonist	CHRM4 antagonist
COC(=O)C(Cc1ccccc1)NC(=O)C12CC3CC(CC(C3)C1)C2 (stereo unspecified)	.	22	.	.	.	.
COc1cc(CNCCc2c[nH]c3ccccc23)ccc1OCc1ccc(F)cc1	.	.	47.3	.	.	47.0
CC1=CC(C)(C)N(C(=O)c2ccccc2)c2ccc(C)cc21	23.4	.	.	.	.	.
COc1ccc(S(=O)(=O)Nc2cc3c4c(c2)CC(=O)N4CCC3)cc1OC	.	.	.	.	.	.
CC(O)(C#CCN1CCCCC1)c1ccccc1 (stereo unspecified)	.	.	.	.	.	.
O=[N+]([O-])c1ccc(S(=O)(=O)c2cccc(C(F)(F)F)c2)nc1	.	.	.	.	.	45.6
CC(=O)Nc1ccc2c(COC(=O)[C@@H](NS(=O)(=O)c3ccc(C)cc3)C(C)C)cc(=O)oc2c1	.	.	.	.	.	.
O=S1(=O)CC(N2CC=CC2)CN1Cc1cn(Cc2ccc(F)cc2)nn1 (stereo unspecified)	.	.	.	.	.	.
CCCn1c(SCC(=O)Nc2ccc(OCC)cc2)nnc1C(C)C	.	.	.	19	.	.
COc1cccc(OC)c1C(=O)Nc1ccncc1	.	.	.	.	.	.
Cc1nnc(SCc2c(Cl)cccc2[N+](=O)[O-])s1	.	.	.	20	.	.
Cc1ccc(C(=O)O)cc1NC(=O)CCc1c(C)noc1C	.	.	.	.	.	.
O=C(Nc1ccc(Cl)cc1)N(C1=NCCC1)c1ccc(OC(F)F)cc1	.	.	.	.	27.3	.
Nc1c(Br)cc2oc(-c3ccccc3)nc2c1Br	.	.	.	.	.	.
CN1C2CCC1CC(OC(c1ccccc1)c1ccccc1)C2 (stereo unspecified)	.	.	.	.	99.1	99.1
N#CC(C#N)=C1C=CC=CN1/C(=C\c1ccco1)C(=O)c1ccc(Br)cc1	.	.	.	.	.	69
CCc1ccc(NC(=O)CCCN2C(=O)C3CC=CCC3C2=O)cc1 (stereo unspecified)	.	.	.	.	29	.
CNc1cnc(-c2ccc(F)c(F)c2F)cn1	.	.	.	.	.	.
O=S(=O)(Nc1ccc(Cc2ccncc2)cc1)c1ccc(Cl)c(Cl)c1	.	.	.	.	.	34
COc1cc(NC(=O)CCC(=O)N2CCN(S(=O)(=O)c3ccc(C)cc3)CC2)cc(OC)c1	.	.	.	.	.	.
COc1cc(CN2CCC(n3nccc3NC(=O)c3ccccc3OC)CC2)ccc1F	.	.	.	.	.	.
O=C1CCN(Cc2ccccc2)C(=O)N1	.	.	.	.	.	.
CCN1CCN(CCn2c(=S)[nH]c3cc4c(cc3c2=O)OCO4)CC1	.	.	.	.	28.6	.
CC(=O)C1=CCC(c2ccc(C)o2)N(S(=O)(=O)c2ccc(C)cc2)C1 (stereo unspecified)	.	.	.	.	.	.
COC(=O)[C@]12CCCCC=C1N(CCc1ccc(OC)c(OC)c1)C(=O)[C@H](CC(=O)N1CCC(c3ccccc3)CC1)C2	.	.	.	.	28	.
SMILES	CHRM5 agonist	M4 PAM	M4 ag	CHRM5 PAM	CHRM5 antagonist	CHRM4 antagonist
O=C1CSC(=S)N1Nc1ccccc1	25.9	.	.	.	.	.
Cc1onc(-c2ccc(Cl)cc2)c1-c1ccnc(SCC(=O)Nc2cc(Cl)cc(Cl)c2)n1	.	.	.	.	.	.
COc1ccc(-c2csc(NC(=O)Cc3ccccc3F)n2)cc1OC	.	.	.	.	.	45
CC(=O)NNC(=O)C(O)(c1ccccc1)c1ccccc1	.	.	.	.	.	.
Cc1ccc(C)c(OCCC(=O)OCC(=O)NCc2ccccc2)c1	.	.	.	.	.	.
O=C(NCCc1c[nH]c2ccccc12)OC1CC2CC1[C@H]1CCCCN1C2=O (stereo partly specified)	.	.	.	.	.	.
CCC(=O)N(Cc1c(C)nn(-c2ccccc2)c1Cl)c1ccc(Cl)cc1	.	.	.	.	.	.
COc1cc2c(cc1NC(=O)C(C)Sc1ccc(NC(C)=O)cc1)oc1ccccc12 (stereo unspecified)	.	.	.	.	30	.
CN(Cc1ccccc1)C(c1ccnc2ccccc12)c1nnnn1-c1ccc2c(c1)OCCO2 (stereo unspecified)	.	.	.	.	.	.
O=C1CSC2(C(=O)N3CCCc4cccc2c43)N1c1cccc(C(F)(F)F)c1 (stereo unspecified)	.	.	.	.	30	50
COc1ccccc1NC(=O)CSc1nnc(COc2ccccc2C)o1	.	.	.	.	.	100
CCSc1nc2cc(S(=O)(=O)N3CCOCC3)ccc2o1	.	.	.	.	.	.
Cc1cccc(NC(=O)/C(C#N)=C\c2cn(CC(=O)O)c3ccccc23)c1	.	.	.	.	28	.
CC(=O)Nc1ccc(S(=O)(=O)N2CCC(NC(=O)C(Cc3cccn3C)NC(C)=O)CC2)cc1 (stereo unspecified)	.	.	.	27.7	.	.
Nc1nc(-c2ccc3c(c2)OCCO3)c(CC(=O)O)s1	.	.	.	.	.	.
CC(C)=CCC[C@](C)(O[C@@H]1O[C@H](CO[C@@H]2OC[C@@H](O)[C@H](O)[C@H]2O)[C@@H](O)[C@H](O)[C@H]1O)C1CC[C@]2(C)C1[C@H](O)CC1[C@@]3(C)CC[C@H](O[C@@H]4O[C@H](CO)[C@@H](O)[C@H](O)[C@H]4O)C(C)(C)C3CC[C@]12C (stereo partly specified)	.	.	.	.	.	.
O=C(NCc1ccc(F)cc1)C1CC(=O)N(CCc2ccccc2)C1 (stereo unspecified)	.	.	.	19	.	.
COc1ccc(Cn2cc(F)c(=O)n(C)c2=O)cc1[N+](=O)[O-]	.	.	.	18	.	.
Cc1ccc(S(=O)(=O)NC2=NCN(CC(=O)O)CN2)cc1	.	.	.	.	.	.
CC(C)N(C(=O)C1CC(=O)OC12CCCCC2)C(C)C (stereo unspecified)	.	.	.	.	.	29.5
C[C@]1(CC/C(=C/CO)CO)[C@H](C=O)CC[C@@]23COC(=O)C2=CCC[C@@H]31	.	.	.	.	.	.
CCOC(=O)CC(NC(=O)c1ccco1)c1ccc(OC)cc1 (stereo unspecified)	.	.	.	21	.	.
CCOc1ccccc1CNS(=O)(=O)c1ccc(-c2cnc(C3CC3)o2)cc1	.	.	.	.	27.6	28.2
CCN(c1ccccc1)S(=O)(=O)c1ccc(NC(=O)c2nc(S(C)(=O)=O)ncc2Cl)cc1	.	.	36.1	.	29.3	75.1
